The source made the active and inactive calls. No cut-off for these calls is given here.
Assays:
[1] = test system: MIA PaCa-2; test: Induction of cell death in human MIA PaCa-2 cells measured after 24 hrs by fluorescent microscopy; assay type: functional, cell-based
How it was run: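 MiaPaCa2 cells treated with 5 and 10 µM for 24 h, then stained with calcein-AM plus ethidium homodimer-1 for 30 min. Live and dead cells imaged by fluorescence microscopy. Dead/total cell ratio computed, n = 3. Two-way ANOVA with Bonferroni test.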

[2] = test system: Mus musculus; test: In vivo inhibition of IKKbeta in Foxn1nu athymic nude mouse xenografted with human MIA PaCa-2 cells assessed as reduction in p-IKKbeta level at 40 mg/kg, po administered for 4 weeks by immunohistochemistry analysis; assay type: functional, organism-based
How it was run: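 Same xenograft tissue. Paraffin sections antigen-retrieved in citrate pH 6.0 and stained with p-IKKβ antibody overnight at 4 °C, then HRP secondary. Histoscore (0–15) = proportion score × intensity score (0–3), n = 5. Unpaired t-test.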

[3] = molecular target: T1, Inhibitor of nuclear factor kappa-B kinase subunit beta (Homo sapiens) (UniProt O14920); test: Inhibition of IKKbeta phosphorylation in human Pancreatic cancer cells measured after 6 hr by Western blot analysis; conditions: Pancreatic cancer cell, dose 0.5-5 µM
T1 sequence (whole entry): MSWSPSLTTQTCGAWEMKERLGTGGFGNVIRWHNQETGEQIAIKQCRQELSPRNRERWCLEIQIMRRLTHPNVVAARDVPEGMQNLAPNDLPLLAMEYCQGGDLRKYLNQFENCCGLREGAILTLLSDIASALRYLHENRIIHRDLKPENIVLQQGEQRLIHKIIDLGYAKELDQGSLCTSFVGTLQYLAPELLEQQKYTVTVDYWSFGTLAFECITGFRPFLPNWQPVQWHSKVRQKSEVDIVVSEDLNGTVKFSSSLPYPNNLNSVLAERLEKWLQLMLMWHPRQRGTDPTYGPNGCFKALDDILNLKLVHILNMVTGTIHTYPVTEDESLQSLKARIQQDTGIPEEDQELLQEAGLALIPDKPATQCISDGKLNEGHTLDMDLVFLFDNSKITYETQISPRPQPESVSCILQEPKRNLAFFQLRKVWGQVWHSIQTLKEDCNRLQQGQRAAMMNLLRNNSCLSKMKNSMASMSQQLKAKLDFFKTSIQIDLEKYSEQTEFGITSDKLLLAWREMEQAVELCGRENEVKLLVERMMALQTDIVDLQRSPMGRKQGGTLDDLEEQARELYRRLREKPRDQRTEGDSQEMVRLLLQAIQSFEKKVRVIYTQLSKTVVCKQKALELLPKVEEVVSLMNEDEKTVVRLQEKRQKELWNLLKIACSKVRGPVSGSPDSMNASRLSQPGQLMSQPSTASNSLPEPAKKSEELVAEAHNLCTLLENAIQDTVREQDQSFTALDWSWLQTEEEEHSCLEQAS
How it was run: (§1)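 T3M4 cells treated at 0.5–5.0 µM for 6 h, or at 5 µM for 0.5–24 h. Lysates (40 µg protein) run on 4–20% SDS-PAGE and transferred to PVDF. Blots probed for p-IKKβ and IKKβ with β-actin loading control, chemiluminescent detection.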

[4] = test system: MIA PaCa-2; test: Antitumor activity against human MIA PaCa-2 cells xenografted in Foxn1nu athymic nude mouse assessed as reduction in proliferation index at 40 mg/kg, po administered for 4 weeks by Ki67 staining based assay; assay type: functional, organism-based
How it was run: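 Same xenograft and dosing design. Formalin-fixed paraffin sections (5 µm) stained with anti-Ki-67. Percentage of Ki-67-positive cells counted in 4 fields per tumor, n = 5. Unpaired t-test.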

[5] = test system: MIA PaCa-2; test: Antitumor activity against human MIA PaCa-2 cells xenografted in Foxn1nu athymic nude mouse assessed as reduction in tumor weight at 40 mg/kg, po administered for 4 weeks in combination gemcitabine […]; assay type: functional; conditions: MIA PaCa-2, po, 672 h
How it was run: (§2)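 MiaPaCa2 cells (2.5 × 10⁶, with Matrigel 2:1) implanted s.c. in the left flank. Mice randomized at day 20, n = 6 per group. Compound given orally once daily; gemcitabine 15 mg/kg i.p. every 72 h where combined; vehicle 100 µl orally. Tumors measured by caliper every 3 days (1/2 × L × W²). Tumors weighed after sacrifice after day 27. Unpaired t-test.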

[6] = Volume of distribution at steady state in CD1 mouse at 10 mg/kg, iv measured up to 24 hrs measured by LC/MS-MS analysis; assay type: ADME, organism-based; conditions: in vivo, read-out: Vdss
How it was run: (§3)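 Single intravenous 10 mg/kg dose in DMSO:PEG400:H2O 1:5:4. Mice killed at 0.083, 0.25, 0.5, 1, 2, 4, 8 and 24 h. Plasma levels measured by LC/MS/MS against a carbamazepine internal standard. Parameters derived by non-compartmental analysis.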

[7] = AUC (0 to infinity) in CD1 mouse at 10 mg/kg, iv measured up to 24 hrs measured by LC/MS-MS analysis; assay type: ADME, organism-based; set-up: route intravenous, dose 10 mg/kg, time <=24; conditions: in vivo; how it was run: as §3
[8] = test system: MIA PaCa-2; test: Antitumor activity against human MIA PaCa-2 cells xenografted in Foxn1nu athymic nude mouse assessed as reduction in tumor volume at 40 mg/kg, po administered for 4 weeks by digital caliper method relative to control; assay type: functional; set-up: scale not given: the % may be the effect or the level left; how it was run: as §2
[9] = test system: MIA PaCa-2; test: Antiproliferative activity against human MIA PaCa-2 cells assessed as growth inhibition after 72 hrs by PrestoBlue dye based fluorescence assay; assay type: functional
[10] = AUClast in CD1 mouse at 20 mg/kg, po measured up to 24 hrs measured by LC/MS-MS analysis; assay type: ADME, organism-based; set-up: route oral, dose 20 mg/kg, time <=24; conditions: in vivo
How it was run: (§4)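 Oral 20 mg/kg given in DMSO:PEG400:H2O 1:4:5. Mice killed at 0.083, 0.25, 0.5, 1, 2, 4, 8 and 24 h and plasma analysed by LC/MS/MS with a carbamazepine internal standard. Parameters derived by non-compartmental analysis.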

[11] = molecular target: T1, Inhibitor of nuclear factor kappa-B kinase subunit beta (Homo sapiens); test: Inhibition of IKKbeta phosphorylation in human Pancreatic cancer cells at 5 uM by Western blot analysis; conditions: Pancreatic cancer cell, time hrs <=24, TDE = time-dependent effect; how it was run: as §1
[12] = MRT (0 to infinity) in CD1 mouse at 10 mg/kg, iv measured up to 24 hrs measured by LC/MS-MS analysis; assay type: ADME, organism-based; conditions: in vivo; how it was run: as §3
[13] = Oral bioavailability in CD1 mouse at 20 mg/kg measured up to 24 hrs measured by LC/MS-MS analysis; assay type: ADME, organism-based; conditions: in vivo
How it was run: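 %F taken from oral (20 mg/kg, DMSO:PEG400:H2O 1:4:5) and intravenous (10 mg/kg, DMSO:PEG400:H2O 1:5:4) AUC0-∞. Plasma sampled from 0.083 to 24 h and quantified by LC/MS/MS with a carbamazepine internal standard. Non-compartmental analysis.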

[14] = test system: MIA PaCa-2; test: Antitumor activity against human MIA PaCa-2 cells xenografted in Foxn1nu athymic nude mouse assessed as reduction in tumor weight at 40 mg/kg, po administered for 4 weeks […] relative to control; assay type: functional; set-up: scale not given: the % may be the effect or the level left; how it was run: as §2
[15] = AUC (0 to infinity) in CD1 mouse at 20 mg/kg, po measured up to 24 hrs measured by LC/MS-MS analysis; assay type: ADME, organism-based; set-up: route oral, dose 20 mg/kg, time <=24; conditions: in vivo; how it was run: as §4
[16] = Cmax in CD1 mouse at 20 mg/kg, po measured up to 24 hrs measured by LC/MS-MS analysis; assay type: ADME, organism-based; set-up: route oral, dose 20 mg/kg, time <=24; conditions: in vivo; how it was run: as §4
[17] = test system: MIA PaCa-2; test: Induction of apoptosis in human MIA PaCa-2 cells assessed as increase in caspase 3/7 activation at 10 uM incubated for 24 hrs by Caspase-Glo assay; assay type: functional, cell-based
How it was run: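 MiaPaCa2 cells (2.5 × 10⁴/well) attached overnight, then treated 24 h at 0.1% final DMSO. alamarBlue added at 21 h for 3 h and fluorescence read at 560/590. Caspase-Glo luminescence read 2 h later. Luminescence ×100/fluorescence normalized to DMSO average, n = 3.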

[18] = Half life in CD1 mouse at 10 mg/kg, iv measured up to 24 hrs measured by LC/MS-MS analysis; assay type: ADME, organism-based; conditions: in vivo; how it was run: as §3
[19] = MRT (0 to infinity) in CD1 mouse at 20 mg/kg, po measured up to 24 hrs measured by LC/MS-MS analysis; assay type: ADME, organism-based; conditions: in vivo; how it was run: as §4
[20] = Tmax in CD1 mouse at 20 mg/kg, po measured up to 24 hrs measured by LC/MS-MS analysis; assay type: ADME, organism-based; conditions: in vivo; how it was run: as §4
[21] = Cmax in CD1 mouse at 10 mg/kg, iv measured up to 24 hrs measured by LC/MS-MS analysis; assay type: ADME, organism-based; set-up: route intravenous, dose 10 mg/kg, time <=24; conditions: in vivo; how it was run: as §3
[22] = AUClast in CD1 mouse at 10 mg/kg, iv measured up to 24 hrs measured by LC/MS-MS analysis; assay type: ADME, organism-based; set-up: route intravenous, dose 10 mg/kg, time <=24; conditions: in vivo; how it was run: as §3
[23] = Half life in CD1 mouse at 20 mg/kg, po measured up to 24 hrs measured by LC/MS-MS analysis; assay type: ADME, organism-based; conditions: in vivo; how it was run: as §4
[24] = Antiproliferative activity against human T3M4 cells assessed as growth inhibition after 72 hrs by PrestoBlue dye based fluorescence assay; assay type: functional
[25] = test system: MIA PaCa-2; test: Anti-migration activity in human MIA PaCa-2 cells at 5 uM measured upto 48 hrs by microscopy based wound scratch method; assay type: functional, cell-based; conditions: time hrs <=48
[26] = test system: MIA PaCa-2; test: Antitumor activity against human MIA PaCa-2 cells xenografted in Foxn1nu athymic nude mouse assessed as reduction in tumor volume at 40 mg/kg, po administered for 4 weeks in combination gemcitabine by digital caliper method relative to control; assay type: functional; conditions: MIA PaCa-2, po, 672 h; how it was run: as §2
[27] = molecular target: T2, Inhibitor of nuclear factor kappa-B kinase subunit beta (Homo sapiens, UniProt O14920); test: Inhibition of TNFalpha-induced IKKbeta mediated NF-kappaB activation in human Pancreatic cancer cells by luciferase reporter gene assay; set-up: species or system Pancreatic cancer cell
T2 sequence (O14920 whole entry): T1 sequence (whole entry)

[28] = test system: MIA PaCa-2; test: Antitumor activity against human MIA PaCa-2 cells xenografted in Foxn1nu athymic nude mouse assessed as reduction in tumor weight at 15 mg/kg, ip administered every 3 days for 4 weeks […]; assay type: functional; set-up: scale not given: the % may be the effect or the level left
How it was run: (§5)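 MiaPaCa2 cells (2.5 × 10⁶, mixed 2:1 with Matrigel) implanted subcutaneously in left flank; randomised 20 days later (n = 6/group). Gemcitabine 15 mg/kg i.p. every 72 h against vehicle (100 µl daily orally). Tumour volume measured every 3 days by caliper as 1/2 × length × width² (mm³); mice sacrificed after 27th treatment day and tumours weighed; unpaired Student's t-test.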

[29] = test system: MIA PaCa-2; test: Antitumor activity against human MIA PaCa-2 cells xenografted in Foxn1nu athymic nude mouse assessed as reduction in tumor volume at 15 mg/kg, ip administered every 3 days for 4 weeks by digital caliper method relative to control; assay type: functional; set-up: scale not given: the % may be the effect or the level left; how it was run: as §5

SMILES: Cn1cc(-c2cnc3ccc(NC(=O)Nc4cccc(C(F)(F)F)c4F)cc3n2)cn1
- Activity [1]: Dose-Dependent Effect
- Activity [2]: Active
- inhibition [3]: Dose-Dependent Effect
- Activity [4]: Active
- inhibition in vivo at 40 mg/kg [5]: > 90%
- Vd [6]: 2 L/kg
- AUC(0-inf) [7]: 22800 ng·h/mL
- Activity [8]: 75%
- GI50 [9]: 2.8 µM
- AUC(0-t) at 24 h [10]: 7990 ng·h/mL
- inhibition [11]: Tde
- MRT inf [12]: 4.5 h
- bioavailability [13]: 17.6%
- Activity [14]: 75%
- AUC(0-inf) [15]: 8010 ng·h/mL
- Cmax [16]: 700 ng/mL
- Activity [17]: Active
- half-life [18]: 2.7 h
- MRT inf [19]: 6.3 h
- Tmax [20]: 6 h
- Cmax [21]: 5980 ng/mL
- AUC(0-t) at 24 h [22]: 20300 ng·h/mL
- half-life [23]: 2.5 h
- GI50 [24]: 1.7 µM
- Activity [25]: Active
- inhibition in vivo at 40 mg/kg [26]: > 90%
- IC50 [27]: 3.3 µM

SMILES: Cn1cc(-c2cnc3ccc(NC(=O)Nc4ccc(F)c(Cl)c4)cc3n2)cn1
- Activity [17]: inactive

SMILES: Cn1cc(-c2cnc3ccc(NC(=O)Nc4cccc(OC(F)(F)F)c4)cc3n2)cn1
- Activity [17]: inactive

SMILES: Cc1cc(NC(=O)Nc2ccc3ncc(-c4cnn(C)c4)nc3c2)ccc1F
- Activity [17]: inactive

SMILES: Cn1cc(-c2cnc3ccc(NC(=O)Nc4cccc(C(F)(F)F)c4)cc3n2)cn1
- Activity [17]: inactive

SMILES: O=C(Nc1ccc(Br)cc1)Nc1ccc2nc(-c3ccco3)c(-c3ccco3)nc2c1
- AUC(0-t) at 24 h [10]: 1630 ng·h/mL
- bioavailability [13]: 3.1%
- AUC(0-inf) [15]: 1860 ng·h/mL
- Cmax [16]: 300 ng/mL
- Activity [17]: inactive
- MRT inf [19]: 5.2 h
- Tmax [20]: 2.5 h
- half-life [23]: 2 h
- IC50 [27]: 8.4 µM

SMILES: Cc1ccc2nc(NCCN)c3ncc(C)n3c2c1
- Activity [17]: inactive

SMILES: Nc1ccn([C@@H]2O[C@H](CO)[C@@H](O)C2(F)F)c(=O)n1 [GEMCITABINE]
- Activity [28]: 45%
- Activity [29]: 45%

SMILES: Cn1cc(-c2cnc3ccc(NC(=O)Nc4ccc(F)c(OC(F)(F)F)c4)cc3n2)cn1
- Activity [17]: inactive
